PAFAH1B2 FP inh: inhibitors of human PAFAH1B2. P68402. recombinant PAFAH1B2, FP-rhodamine activity probe, fluorescence polarization. inhibition, % at 3.39 µM. 340,000 tested, 1.2% active. AID 492953;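 active means inhibition above the mean of all tested compounds plus 3 SD, cut at about 24% in these data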
HTRA1 inh: blocks human HTRA1 serine peptidase | Q92743 | recombinant HTRA1, FP-rhodamine activity-based probe, fluorescence polarization | inhibition, % at 5.96 µM | 340,000 tested, 0.5% active | AID 504803; in the data active means inhibition above about 36%
ABHD4 inh: ABHD4 (mouse) inhibition, primary FP screen; AID 720543; Q8VD66; 370,000 tested, 0.54% active; purified mABHD4, FP-Rh probe fluorescence polarization; inhibition, % at 8.92 µM;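 active means inhibition exceeding the mean over every tested compound plus 3 SD, cut at about 30% in these data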
Target sequence (Q8VD66 whole entry, looked up): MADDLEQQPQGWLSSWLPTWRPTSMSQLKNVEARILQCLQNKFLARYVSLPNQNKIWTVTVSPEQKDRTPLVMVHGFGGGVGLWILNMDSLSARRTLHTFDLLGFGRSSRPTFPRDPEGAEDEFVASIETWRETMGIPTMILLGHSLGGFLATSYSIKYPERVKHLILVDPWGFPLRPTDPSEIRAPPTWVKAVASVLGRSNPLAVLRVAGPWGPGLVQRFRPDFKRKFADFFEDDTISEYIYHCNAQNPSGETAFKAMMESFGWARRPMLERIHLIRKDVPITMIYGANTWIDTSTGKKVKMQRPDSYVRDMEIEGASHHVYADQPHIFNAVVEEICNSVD
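Assay system: wild-type mouse ABHD4 protein; compound: single nominal dose of 8.92 µM, 0.89% DMSO final; schedule: 45 min + 60 min at 25 °C; measured by: FP readout, ex 525 nm / em 598 nm; evaluation: % inhibition of FP-Rh probe binding versus controls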
PAFAH2 inh: PAFAH2 (human) inhibition; recombinant PAFAH2, FP-rhodamine activity probe, fluorescence polarization; inhibition, % at 3.39 µM; 340,000 tested, 0.99% active;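 active means inhibition above the mean over all tested compounds plus 3 SD, cut at about 30% in these data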;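 further: inhibitors block probe labeling of enzyme so polarization drops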
pPAFAH inh: inhibitors of human plasma PAF acetylhydrolase (pPAFAH); 330,000 tested, 1.5% active; Q13093; recombinant pPAFAH, FP-rhodamine probe fluorescence polarization; inhibition, % at 3.39 µM; AID 463082;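 active means inhibition above the mean inhibition across the screen plus 3 SD, cut at about 25% in these data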;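 further: inhibitors block binding of the rhodamine activity-based probe so polarization drops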
PAFAH1B3 inh: PAFAH1B3 (human) inhibition. 340,000 tested, 0.28% active. recombinant PAFAH1B3, FP-rhodamine probe, fluorescence polarization. inhibition, % at 3.39 µM. Q15102;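 active means inhibition above the screen-wide average of all tested compounds plus 3 SD, cut at about 25% in these data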
ABHD4 confirm: confirmation of mouse ABHD4 inhibitors; purified mABHD4, FP-Rh probe fluorescence polarization; shares compounds with ABHD4 inh; 1,800 tested, 55% active; inhibition, % at 8.92 µM;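 active means mean inhibition across replicates above the hit cutoff set in the primary screen, cut at about 30% in these data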
Hits are given with their value; i = inactive; nt = no result shown; ! = repeats disagree. Compounds with a hit are over-represented: about 2.8% of the library has one in this group of screens.

SMILES | PAFAH1B2 FP inh | HTRA1 inh | ABHD4 inh | PAFAH2 inh | pPAFAH inh | PAFAH1B3 inh | ABHD4 confirm
COc1ccccc1C1c2c(ncn(-c3ccccc3)c2=N)Oc2ccc3ccccc3c21 (stereo unspecified) | nt | nt | i | nt | nt | nt | nt
CC(C)c1ccc(Nc2ccc(C(=O)O)cc2[N+](=O)[O-])cc1 | i | i | 60.8 | i | i | i | 69.0
COc1cccc2cc3c(nc12)C[C@@H]1CCCC(=O)N2CCC[C@@]12C3 | nt | nt | i | nt | nt | nt | nt
CN(CC(=O)Nc1cccc(F)c1)C(=O)c1ccccc1CCc1ccccc1 | i | i | 36 | i | i | i | i
COc1cccc(Nc2ccc(C(=O)O)cc2[N+](=O)[O-])c1 | i | i | 35.8 | i | i | i | 47.0
COc1ccccc1C(=O)NC1CCCCN(Cc2ccccc2C)C1=O (stereo unspecified) | nt | nt | i | nt | nt | nt | nt
O=C(CCn1c(=O)[nH]c2ccccc2c1=O)N1CCN(c2ccc(Cl)cc2)CC1 | i | i | i | i | i | i | nt
CC(=O)N1CCC(=NNc2nc3ccccc3s2)CC1 | i | i | 32.6 | i | i | i | i
Cc1nc2nc(C)n(CCN3CCOCC3)c(=O)c2c(-c2cccc([N+](=O)[O-])c2)c1C(=O)CCCCCCCCCCN1CCC(c2ccccc2)(c2ccccc2)CC1 | i | i | 30 | i | nt | i | 39
CCc1cc(-c2ccc3c(c2)COc2c4ccccc4nn2-3)on1 | i | i | 31.6 | i | i | i | i
Cc1[nH]c2c(ccc3ccccc32)c1C1C(CCN)C1(C)C (stereo unspecified) | i | i | 30.4 | i | i | i | 47.0
CCOc1cc2c(c3c1C(c1ccccc1)N(S(=O)(=O)c1ccc(C)cc1)C3)C(=O)C=CC2=O (stereo unspecified) | nt | nt | 48.0 | nt | nt | nt | 59.9
CC(=O)NNc1nc2ccccc2s1 | i | i | i | i | i | i | nt
Cc1ccccc1-c1nnc2n1N=C(c1ccc(O)c(O)c1)CS2 | nt | nt | 31.6 | nt | nt | nt | i
CC1CCN(c2ccc(C(=O)O)cc2NS(=O)(=O)c2ccc(Cl)s2)CC1 | nt | nt | 37.7 | nt | nt | nt | 43.8
COc1cccc(C(C[N+](=O)[O-])c2c(C)[nH]n(-c3ccccc3)c2=O)c1 (stereo unspecified) | i | i | i | i | i | i | nt
Cc1cc(C)c(S(=O)(=O)/N=C2\C=C(NS(=O)(=O)c3ccccc3)C(=O)c3ccccc32)c(C)c1 | i | i | 45 | i | i | i | 42
Cc1ccc(Nc2ccc(C(=O)O)cc2[N+](=O)[O-])cc1 | i | i | 29.5 | i | i | i | 54.7
O=S1(=O)c2c(cccc2N2CCC[C@@H]2CO)OCCCN1C1CC1 | nt | nt | i | nt | nt | nt | nt
Cc1ccc(C=C2C(=O)c3ccccc3C2=O)o1 | i | i | i | i | i | i | nt
Cc1ccc(Cl)cc1NC(=O)c1ccc(NC(=O)CCC(=O)O)cc1 | i | i | i | i | i | i | nt
O=S(=O)(Nc1ccc(-n2cccc2)cc1)c1ccccc1 | i | i | i | i | i | i | nt
C/C(=N\NC(=O)c1cc(-c2ccccc2)nc2ccccc12)c1ccc(Cl)cc1 | nt | nt | i | nt | nt | nt | nt
Cc1cc(C(c2ccc(C)o2)c2ccc(C)o2)c(O)c([N+](=O)[O-])c1 | i | i | 44 | i | i | i | i
c1ccc(CSc2nnc(-c3ccco3)n2Cc2ccco2)cc1 | i | i | i | i | i | i | nt
SMILES | PAFAH1B2 FP inh | HTRA1 inh | ABHD4 inh | PAFAH2 inh | pPAFAH inh | PAFAH1B3 inh | ABHD4 confirm
Cc1cc(C)cc(NC(=O)C2(C(=O)C3CC3)CC(c3ccccc3C(F)(F)F)=NO2)c1 (stereo unspecified) | nt | nt | i | nt | nt | nt | nt
O=C1N(CCCO)CCC12CCC(c1ccccc1)CC2 (stereo unspecified) | nt | nt | i | nt | nt | nt | nt
Cc1nc2ccc(NC(=O)c3cc(F)cc(F)c3)cc2c(=O)[nH]1 | nt | nt | i | nt | nt | nt | nt
CC(NS(=O)(=O)c1ccc(N)cc1)C1CC2CCC1C2 (stereo unspecified) | i | i | i | i | i | i | nt
CCCCCN1CCCCC(NC(=O)c2c(F)cccc2F)C1=O (stereo unspecified) | nt | nt | i | nt | nt | nt | nt
Cn1c(=O)c2nc(-c3ccccc3)c(-c3ccccc3)nc2n(C)c1=O | i | i | i | i | i | i | nt
C/C(=N\Nc1nc2ccccc2s1)c1cccs1 | i | i | 31.4 | i | i | i | i
Fc1c(-c2ccc3ncnc(NCc4cccs4)c3c2)ccc2c1OCO2 | nt | nt | i | nt | nt | nt | nt
CC(=NNc1nc2ccccc2s1)c1ncccn1 | i | i | 34.9 | i | nt | i | i
O=C(O)c1cc(-c2c[nH]c3ccccc23)nc2ccc3ccccc3c12 | i | i | 31 | i | i | i | i
COc1ccccc1NC(=S)NCCSc1ccc(Cl)cc1 | i | i | i | i | i | i | nt

High-throughput results deposited in PubChem by The Scripps Research Institute Molecular Screening Center.
